GAA850 FXN act: frataxin GAA850 promoter activation; HEK293 lucGAA850 FXN promoter luciferase reporter, 24 h; percent of 10 µM SAHA response; activation, % at 6 µM; 360,000 tested, 0.56% active;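 active = activation above the average of all compounds screened plus 3 SD, cutoff fixed separately per campaign, cut at about 7.5% in these data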;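 note: 0% = DMSO wells and 100% = 10 µM SAHA wells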
UPR XBP1 act: activators of adaptive arm of unfolded protein response (XBP1); CHO-XBP1 luciferase reporter, IRE1-XBP1 UPR activation, luminescence; percent of tunicamycin response, DMSO as zero; 330,000 tested, 0.33% active; AID 463104; activation, % at 20 µM;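 active = versus positive control, 20 µM dose yields 30% or more activation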;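 note: 100% = tunicamycin at 10 µg/mL and 0% = DMSO only wells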
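Material – CHO cell line with stable XBP1 luciferase reporter · Buffer or medium – F12 plus 10% FBS · Compound – single point, 20 µM final compound, 1% DMSO · Schedule – 16-18 h cell attachment at 37 °C, then 6 h compound exposure · Signal – Steady-Glo luminescence read · Benchmarks – high control tunicamycin 10 µg/mL final, low control DMSO vehicle only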
CHOP inh: blocks CHOP induction under ER stress; 220,000 tested, 3.8% active; AID 2732; CHO-K1 CHOP-promoter luciferase, tunicamycin-induced, 15-18 h; inhibition, % at 10 µM;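 active = compounds that reduced the stress-induced luciferase reporter signal by more than about 70% of percent inhibition, limit read from the data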;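 note: 0% = tunicamycin plus vehicle and 100% = wells without tunicamycin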
CHOP UPR activ: apoptotic UPR (CHOP) activation. CHO-CHOP luciferase reporter, luminescence; percent of tunicamycin response over DMSO baseline. activation, % at 10 µM. 330,000 tested, 0.34% active. AID 449763;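 active = at 10 µM dose, activation of 40% or more, normalized to positive control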;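 note: 100% = tunicamycin at 10 µg/mL and 0% = DMSO alone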
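Assay system: CHO-CHOP cells, stable luciferase reporter of PERK-eIF2a-CHOP signalling / Buffer or medium: F12 plus 10% serum / Compound dosing: one dose, 10 µM in 0.5% DMSO / Times: 6 h compound treatment, 37 °C / Technique: luciferase luminescence / Read-out: % reporter activation, DMSO baseline versus tunicamycin full activation / Benchmarks: tunicamycin and DMSO controls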
Active calls of the source: *; nt = no result given; ! = not active in a repeat. The sample as a whole holds a higher share of hits than the screen did.

SMILES	GAA850 FXN act	UPR XBP1 act	CHOP inh	CHOP UPR activ
COCCNC(=O)C1CCCN(C(=O)Cc2ccc(F)cc2)CC1 (centres undefined)	0	nt	nt	nt
CC1(C(=O)NS(=O)(=O)c2ccc3ccccc3c2)CCN1C(=O)Cc1ccc(-c2ccccc2)cc1 (centres undefined)	0	nt	nt	nt
Cc1ccc(C)n1-n1c(C)nc2sc3c(c2c1=O)CCCCC3	1	-5	79*	-1
CCCCC(=O)Nc1nn(C)c2nc3c(C)cccc3cc12	2	-2	76*	0
CCn1cc(C(=O)O)c(=O)c2cc(F)c(N3CCN(C(=S)NC(=O)c4ccc(Br)cc4)CC3)cc21	3	5	73*	-2
C[C@H]1c2cccc(O)c2C(O)=C2C(=O)[C@]3(O)C(O)=C(C(N)=O)C(=O)[C@@H](N(C)C)[C@@H]3[C@@H](O)[C@@H]21	19*	-6	12	1
O=C(/C=C/c1ccccc1)NC(NC(=S)Nc1cccc(O)c1)C(Cl)(Cl)Cl (centres undefined)	-4	-1	57	1
O=C(Nc1ccc(F)cc1)Nc1nnc(-c2ccncc2)s1	-2	-1	47	5
COc1ccc(-n2c(Cc3cccn3C)nnc2SCC(=O)Nc2ccccc2)cc1	1	0	-1	-2
O=C1N(Nc2ccccc2)C(c2ccc(Br)cc2)C12CCCCC2 (centres undefined)	-3	0	73*	2
Cc1ccc(C(=O)COC(=O)c2cn(-c3ccccc3)nc2-c2ccccc2)cc1[N+](=O)[O-]	1	1	76*	11
CCOc1nc2c(c(=O)n(C)c(=O)n2C)n1Cc1ccccc1Cl	-2	-3	31	1
Cn1nc(-c2ccc(N3CCCCC3)c(NC(=O)c3ccco3)c2)c2ccccc2c1=O	1	17	88*	4
Cc1ccc(CC(=O)Nc2ccccc2-c2ccccc2)cc1C	0	0	89*	0
O=C(Cn1nnc(-c2cccc(C(F)(F)F)c2)n1)NC(=O)NCc1ccco1	2	4	90*	-1
O=C(Nc1cccc([N+](=O)[O-])c1)Nc1cccc([N+](=O)[O-])c1	0	4	84*	1
Cc1ccccc1CC1(C)C(=O)Nc2ccc(S(=O)(=O)NC3CCCCC3)cc21 (centres undefined)	2	nt	nt	nt
CCCCCc1cc(=O)oc2c(C(CCN3CCCC(C)C3)c3ccc(OC)cc3)c(OC)cc(OC)c12 (centres undefined)	-2	19	71*	7
CCOC(=O)/C(C#N)=C/c1c(Oc2cccc(C)c2)nc2ccccn2c1=O	-2	-2	17	1
Cc1nc2ccc(C(=O)NCCCN3CCCC3=O)cn2c1N(C)C(=O)CCc1ccccc1	1	nt	nt	nt
CCOC(=O)C1=C(O)c2ccccc2C(=O)/C1=C\c1ccc(CC)cc1	1	nt	87*	nt
CN(C)CCCNc1nc2cc(-c3cnn(C)c3)sc2c(=O)n1C	1	nt	nt	nt
COc1cccc(C(=O)NN2c3ccccc3CCc3ccccc32)c1	-2	nt	92*	nt
CCOC(=O)C1(Cc2ccc(Cl)cc2)CCN(Cc2cnc(N)nc2)CC1	0	-2	16	-1
O=c1[nH]n2c(=O)c3c([nH]c2c1N=Nc1cccc(Cl)c1)CCCC3	-1	-3	-7	-1
SMILES	GAA850 FXN act	UPR XBP1 act	CHOP inh	CHOP UPR activ
CC(=O)Nc1cccc(-c2csc(C(O)c3cccc(Cl)c3)n2)c1 (centres undefined)	0	nt	nt	nt
CN(C)CCNc1nc(Oc2ccccc2)c2sccc2n1	0	nt	nt	nt
Cc1cnc(=O)[nH]c1SCc1cccc(C(F)(F)F)c1	1	-5	nt	-2
CC(=O)c1ccc(-n2nnnc2SCC(=O)Nc2sc(C)c(C)c2C#N)cc1	2	2	81*	2
Cc1c(Cl)cccc1NC(=S)NC1CC1	-1	-2	-19	-1
COc1cc(C(=O)NC2CCCCC2)ccc1OCc1ccc(Cl)cc1Cl	2	2	85*	2
N#C/C(=C/c1ccc(N2CCOCC2)o1)c1ccc(Br)cc1	16*	1	26	4
CSCCC(NC(=O)c1ccccc1)C(=O)OCC(=O)Nc1ccc(C)c(Cl)c1 (centres undefined)	-2	-1	82*	-1
CCc1nc2ccc(C(=O)NCCCn3ccnc3)cn2c1N(C)C(=O)c1cccc(OC)c1	4	nt	nt	nt
Cc1nn(Cc2ccccc2)c(C)c1/C=N/NC(=O)CNc1cccc(C(F)(F)F)c1	-1	0	70*	-2
CCOC(=O)c1c(C)nc2c(c1-c1cc(OC)ccc1OC)C(=O)c1ccccc1-2	2	6	-26	-1
CCCCn1c(/C=C/c2ccco2)nc2ccccc21	0	-2	-29	2
O=[N+]([O-])c1ccccc1NCc1c(O)ccc2ccccc12	2	-5	89*	0
CSc1ccc(S(=O)(=O)NC2CCCCCC2)cc1	-2	-5	78*	-1
COc1cc(NC(=O)c2sc3ncn(CC(=O)N4CCCCC4C)c(=O)c3c2C)cc(OC)c1OC (centres undefined)	0	nt	nt	nt
NC(c1ccc(F)c(F)c1)c1nc(-c2cc(F)cc(F)c2)cs1 (centres undefined)	4	nt	nt	nt
CCOC(=O)c1c2ccc(OCC(=O)NN)cc2n2ccccc12	-2	-3	33	-1
CCc1ccc(-c2nc(C(N)=O)c3[nH]c(=O)n(-c4ccccc4OC)c3n2)cc1	-5	14	72*	-3
CC(CNCc1ccc2c(c1)OCO2)NCc1ccc2c(c1)OCO2 (centres undefined)	1	-2	85*	-2
Cc1ccccc1C(=O)Nc1sc2c(c1C(=O)O)CCC2	2	-2	85*	-1
COC(=O)c1ccc2nc(Nc3nc4c(F)cc(F)cc4s3)sc2c1	-10	-5	92*	-8
COc1cccc(/C=N/NC(=O)c2ccc([N+](=O)[O-])cc2Cl)c1O	-5	-2	70*	0
N#Cc1ccc(-c2nc3cc(Cl)ccc3c(=O)n2O)cc1	2	-5	nt	1
O=C(NCC1CCCCN1)c1cc(OCC(F)(F)F)ccc1OCC(F)(F)F (centres undefined)	0	-8	74*!	-1
COC(=O)c1cc(NC(=O)c2c(Cl)nc3sccn23)cc(C(=O)OC)c1	3	19	76*	-1
SMILES	GAA850 FXN act	UPR XBP1 act	CHOP inh	CHOP UPR activ
CCOc1cccc(-c2nnc3sc(COc4ccc(C)cc4)nn23)c1	-1	-3	70*	0
O=C1C2C3C=CC(CC3)C2C(=O)N1/N=C/c1c(O)ccc2ccccc12 (centres undefined)	1	1	72*	2
Cc1c(CCC(=O)NCCC(=O)O)c(=O)oc2cc3occ(-c4ccccc4)c3cc12	-1	-1	nt	-3
NC(=O)C1(N2CCCCC2)CCN(CC(=O)Nc2cc(Cl)ccc2Cl)CC1	-3	-4	76*	0
CSc1nsc(N/N=C/c2ccc3c(c2)OCO3)c1C#N	4	4	76*	7
CC(C)(C)NC(=O)CSc1nc2ccc(NC(=O)CSc3nnc(N)s3)cc2s1	-3	-1	70*	-2
Cc1ccc(OCc2nc(-c3ccccn3)no2)c(Br)c1	-4	-2	68	-3
Cc1onc(-c2ccccc2)c1C(=O)Nc1nc2c(s1)CCCC2	1	0	-23	5
CC(C)c1ccc(OCc2nc(-c3ccccn3)no2)c(Br)c1	7	-2	71*	1
